Test results reported in ChEMBL document CHEMBL1154122, “A comprehensive study of Sansalvamide A derivatives: The structure-activity relationships of 78 derivatives in two pancreatic cancer cell lines” (2009).
Square brackets hold non-standard residues; d marks the D form. Peptide text beside a SMILES is read from it. * marks the point of attachment. dNMeF = CN[C@H](Cc1ccccc1)C(=O)O; Tic = O=C(O)[C@@H]1Cc2ccccc2CN1; NMeL = CN[C@@H](CC(C)C)C(=O)O; dNMeL = CN[C@H](CC(C)C)C(=O)O; dNMeV = CN[C@@H](C(=O)O)C(C)C; dAbu = CC[C@@H](N)C(=O)O; Abu = CC[C@H](N)C(=O)O; Cbz = O=C(OCc1ccccc1)*; Bn = c1ccc(C*)cc1

Columns and labels:
[1] = Cytotoxicity against human PL45 cells after 56 hrs by [3H]thymidine uptake assay; format: functional
Method in brief: (§1)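 Cells seeded at 2000–2500/well in DMEM with L-glutamine, 10% FBS and 1% penicillin-streptomycin. […] After 56 h, 3H-thymidine was added for 16 h more (72 h total), then cells were harvested and counted (CPM). Inhibition = 1 − CPM treated/DMSO; IC50 taken from curves, mean and SEM.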

[2] = system: BXPC-3; test: Cytotoxicity against human BxPC3 cells after 56 hrs by [3H]thymidine uptake assay; format: functional; method in brief: as §1

Structure (SMILES) | growth inhibition (GI) [1] | growth inhibition (GI) [2]
CC(C)C[C@@H]1NC(=O)[C@@H](Cc2ccccc2)NC(=O)[C@@H](CC(C)C)NC(=O)[C@@H](C(C)C)NC(=O)[C@H](CCCCNC(=O)OCc2ccccc2)NC1=O (cyclo(K(Cbz)[dV][dL][dF]L)) | 12% | 38%
CC[C@@H]1NC(=O)[C@H](CC(C)C)NC(=O)[C@H](CC(C)C)NC(=O)[C@H](Cc2ccccc2)NC(=O)[C@H](CC(C)C)NC1=O (cyclo([Abu]LFLL)) | 0% | 0%
CC[C@H]1NC(=O)[C@H](C(C)C)NC(=O)[C@H](C(C)C)NC(=O)[C@H](Cc2ccccc2)NC(=O)[C@H](C(C)C)NC1=O (cyclo(FVV[dAbu]V)) | 32% | 26%
CC(C)C[C@@H]1NC(=O)[C@H](CC(C)C)NC(=O)[C@@H](Cc2ccccc2)NC(=O)[C@H](CC(C)C)NC(=O)[C@H](C(C)C)NC1=O | 22% | 55%
CC(C)C[C@@H]1C(=O)N[C@H](CC(C)C)C(=O)N[C@H](C(C)C)C(=O)N[C@H](CC(C)C)C(=O)N[C@H](Cc2ccccc2)C(=O)N1C | 43% | 33%
CC(C)C[C@@H]1NC(=O)[C@H](Cc2ccccc2)NC(=O)[C@H](CC(C)C)NC(=O)[C@@H](Cc2ccccc2)NC(=O)[C@H](CC(C)C)NC1=O (cyclo(FLL[dF]L)) | 33% | 8%
CC(C)[C@@H]1NC(=O)[C@H](Cc2ccccc2)NC(=O)[C@H](C(C)C)NC(=O)[C@@H](COCc2ccccc2)NC(=O)[C@H](C(C)C)NC1=O (cyclo(FVV[dS](Bn)V)) | 0% | 15%
CC(C)C[C@@H]1C(=O)N[C@H](CC(C)C)C(=O)N(C)[C@H](C(C)C)C(=O)N[C@H](CC(C)C)C(=O)N[C@H](Cc2ccccc2)C(=O)N1C (cyclo([dF][dNMeL][dL][dNMeV][dL])) | 0% | 25%
CC(C)C[C@@H]1NC(=O)[C@H](C(C)C)NC(=O)[C@H](CC(C)C)N(C)C(=O)[C@H](CC(C)C)NC(=O)[C@H](Cc2ccccc2)NC1=O (cyclo(FL[NMeL]VL)) | 23% | 52%
CC(C)C[C@@H]1NC(=O)[C@H](C(C)C)NC(=O)[C@H](CCCCNC(=O)OCc2ccccc2)NC(=O)[C@H](CC(C)C)N(C)C(=O)[C@H](Cc2ccccc2)NC1=O (cyclo(F[NMeL]K(Cbz)VL)) | 36% | 35%
CC(C)C[C@@H]1NC(=O)[C@@H](C(C)C)N(C)C(=O)[C@H](CC(C)C)NC(=O)[C@@H](CC(C)C)NC(=O)[C@H](Cc2ccccc2)NC1=O | 21% | 35%
CC(C)C[C@@H]1NC(=O)[C@H](C(C)C)NC(=O)[C@H](CC(C)C)N(C)C(=O)[C@@H](CC(C)C)NC(=O)[C@@H](Cc2ccccc2)NC1=O (cyclo([dL][NMeL]VL[dF])) | 59% | 58%
CC(C)C[C@@H]1NC(=O)[C@@H](Cc2ccccc2)NC(=O)[C@@H](CC(C)C)NC(=O)[C@@H](C(C)C)NC(=O)[C@H](CCCCN)NC1=O (cyclo(K[dV][dL][dF]L)) | 0% | 28%
CC(C)C[C@@H]1NC(=O)[C@H](Cc2ccccc2)NC(=O)[C@@H](Cc2ccccc2)N(C)C(=O)[C@H](C(C)C)NC(=O)[C@H](CCCCNC(=O)OCc2ccccc2)NC1=O (cyclo(FLK(Cbz)V[dNMeF])) | 44% | 0%
CC(C)C[C@@H]1NC(=O)[C@H](Cc2ccccc2)NC(=O)[C@H](CC(C)C)NC(=O)[C@@H](C(C)C)N(C)C(=O)[C@H](CC(C)C)NC1=O | 29% | 34%
CC(C)C[C@@H]1NC(=O)[C@H](C)NC(=O)[C@H](CC(C)C)NC(=O)[C@H](CC(C)C)NC(=O)[C@H](Cc2ccccc2)NC1=O (cyclo(ALFLL)) | 18% | 20%
CC(C)C[C@@H]1NC(=O)[C@H](CC(C)C)NC(=O)[C@@H]2Cc3ccccc3CN2C(=O)[C@H](CC(C)C)NC(=O)[C@H](C(C)C)NC1=O (cyclo(LLVL[Tic])) | 35% | 54%
CC(C)C[C@@H]1NC(=O)[C@@H](CC(C)C)NC(=O)[C@H](Cc2ccccc2)NC(=O)[C@H](CC(C)C)NC(=O)[C@@H](C(C)C)NC1=O | 32% | 30%
